Shown are actives, neighbours in structure and some others; about 1% of the full set was active somewhere.
Lipid droplet: modulators of hepatic lipid droplet formation; AML12 mouse hepatocytes, oleate lipid droplets, BODIPY imaging; AID 1656; 240,000 tested, 0.4% active; inhibition, % at 6.5 µM;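 active = lipid droplet intensity inhibited by at least 50%, with more than 500 cells counted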
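material = mouse AML12 hepatocyte cell line, fixed after treatment | also added = 100 µM oleic acid challenge | doses = compound at 6.5 µM only | schedule = overnight exposure | technique = Image-based BODIPY and DAPI two-channel analysis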
pCIP destab: compounds decreasing mouse p/CIP protein stability; decrease of EGFP signal, % at 10 µM; 290,000 tested, 0.01% active; F442A p/CIP-EGFP cells, EGFP fluorescence, 16 h;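 active = EGFP signal decrease of at least 30% at 10 µM or well 3 SD below plate mean, unless failing retest; inactive = the rest, including hits failing retest or dose response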
Arrestin-AP2 inh: blocks beta-arrestin peptide binding to AP2 adaptin. FITC-arrestin peptide / GST-AP2 beads, flow cytometry; AP2 beta2 appendage carries R879A mutation. inhibition, % at 10 µM. 340,000 tested, 0.31% active. AID 504490;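 active = inhibition above a set limit, near 3 SD of compounds lacking own fluorescence, cut at about 54% in these data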
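Measured by: flow cytometry, FL1 (488/535 nm); Material: AP2 appendage R879A on GSH beads; Evaluation: percent response; Timing: pre-incubation 12 min, peptide binding 1 h, room temperature; Also added: 50 nM FITC-arrestin peptide; Medium: PBS with 0.05% Tween 20 and 0.1% BSA.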
CTSL1 counter: cathepsin L1 inhibition, PFM18AAP counter-screen | recombinant F. hepatica cathepsin L1, Z-Leu-Arg-MCA fluorescence | inhibition, % at 5.96 µM | 300,000 tested, 0.49% active | AID 1906;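 active = inhibition above the mean of all tested compounds plus 3 SD, set per screening campaign, cut at about 17% in these data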
Of the large screens only hits and unclear results are named; the others gave an inactive call.

COc1ccccc1CNC(=O)CN1C(=O)COc2ccc(S(=O)(=O)NC3CCCC3)cc21	none
O=C(N/N=C1\C/C(=N\NC(=O)c2ccncc2)c2ccccc21)c1ccncc1	CTSL1 counter 42
COc1cc2c(cc1OC)-c1cc(Nc3ccc(C)cc3)nc(=O)n1CC2	none
Cc1ccc(C(=O)Oc2oc(-c3ccco3)nc2C=Nc2ccc(Cl)cc2)cc1	CTSL1 counter 21 (no result: Lipid droplet)
O=C(O)COc1ccccc1/C=N/Nc1ccc(S(=O)(=O)Nc2ccc(Cl)cc2)cc1[N+](=O)[O-]	none
COc1ccc(C(=O)NCCCN2CCOCC2)cc1OC	none (no result: Lipid droplet)
O=[N+]([O-])c1ccc(/C=C/C2=NN(c3ccccc3)C(c3ccco3)C2)o1 (stereo not drawn)	Lipid droplet 54 (no result: CTSL1 counter)
CC(C)OC(=O)CN1C(=O)C(C)(C)Oc2ccc(C(=O)NC(C)(C)C)cc21	none
COc1ccc(N2CCN(C(=O)COC(=O)[C@@H](NC(=O)c3ccccc3Cl)C(C)C)CC2)cc1	none (no result: Lipid droplet, pCIP destab, CTSL1 counter)
COc1cc(C(=O)Nc2nc(-c3ccc(C)cc3)cs2)ccc1OCC(=O)N1CCOCC1	Lipid droplet 88
O=C(COC(=O)c1ccc2c(c1)C(=O)N(Cc1ccncc1)C2=O)Nc1cccc2ccccc12	CTSL1 counter 19
CN1C(=O)CC(N2CCC(c3nc4ccccc4s3)CC2)C1=O (stereo not drawn)	CTSL1 counter 19
CCCC1=NCCn2cccc21	none (no result: Lipid droplet)
COc1cc(C(=O)Nc2nc(-c3ccc(F)cc3)cs2)ccc1OCC(=O)N1CCOCC1	Lipid droplet 61
COc1cc2c(cc1OC)-c1cc(NC3CCCCCC3)nc(=O)n1CC2	none (no result: Lipid droplet)
CC(=O)N(C1=C(Cl)C(=O)c2ccccc2C1=O)C1CCCCC1	CTSL1 counter 23
CCOC(=O)C1CCCN(S(=O)(=O)c2ccc(-c3cc(C)no3)s2)C1 (stereo not drawn)	none
Cc1cccc(NC(=O)c2cccnc2Oc2ccccc2)c1C(=O)O	none
O=C(O)C(Cc1ccccc1)N1C(=O)c2ccccc2C1=O (stereo not drawn)	none (no result: Lipid droplet)
O=C(Cc1c(Cl)cccc1Cl)NCCc1ccc(Cl)cc1	none
Cc1ccc(C(=O)Nc2ccc(C(=O)N/N=C/c3ccccn3)cc2)cc1	CTSL1 counter 19
Cn1c(=O)c2ccccc2n2c(CCl)nnc12	CTSL1 counter 28
Cc1nc2ccc(C(=O)OCc3ccccc3Br)cc2nc1C	CTSL1 counter 19 (no result: Lipid droplet)
COc1ccc(N2CCN(C(=O)C(NC(=O)c3c(F)cccc3F)C(C)C)CC2)cc1 (stereo not drawn)	CTSL1 counter 26
CCOC(=O)N1CCN(C(=O)CSc2ccc(-c3ccc(OC)cc3)nn2)CC1	none
O=C(N/N=C/c1cccnc1)c1cccc(Cl)c1	none
COc1ccc(N2CCN(CCNC(=O)CCNS(=O)(=O)c3cccs3)CC2)cc1	none
COc1cc2c(cc1OC)C(C1C(=O)CC(C)(C)CC1=O)N(C(=O)CCl)CC2 (stereo not drawn)	CTSL1 counter 17
Cc1ccc(Cn2c(=O)c3ccccc3n3nc(C)cc23)cc1	none
Cc1ccc(C(=O)/C=C/C(=O)O)cc1	none
Cn1c(=O)c(=O)n(C)c2cc(S(=O)(=O)CCC(=O)Nc3ccc(C(F)(F)F)cc3)ccc21	CTSL1 counter 17
CCOC(=O)C(C(=O)NCC1CCCO1)C1CCCCC1 (stereo not drawn)	CTSL1 counter 17
Cc1ccc(-c2c3c(nc4sc(C(N)=O)c(N)c24)CCCC3)o1	CTSL1 counter 38
Cc1ccc(Nc2c(-c3ccccn3)nc3cc(C)ccn23)cc1	none
O=C(CSc1nc2cc3ccccc3cc2[nH]1)Nc1ccc(F)cc1	none
O=C(COc1ccccc1)NCC1(N2CCCCC2)CCCCC1	CTSL1 counter 28
CCOC(=O)C(NC(C)=O)(OCc1ccccc1)C(F)(F)F (stereo not drawn)	none
O=C(O)c1ccc(CSc2nnc(COc3ccc(Cl)cc3Cl)o2)cc1	CTSL1 counter 40 (no result: Lipid droplet)
CCN(CC)CCN(C(=O)CCS(=O)(=O)c1ccccc1)c1nc2cc3c(cc2s1)OCO3	CTSL1 counter 76
Nc1ccc(O)cc1	CTSL1 counter 96 (no result: Lipid droplet, pCIP destab, Arrestin-AP2 inh)
C#CCOCCOCCOCCNc1nc(N2CCN(C(=O)[C@H]([C@@H](C)CC)n3cc([C@@H](N)CC(C)C)nn3)CC2)nc(N2CCN(C(=O)[C@H](CCCCN)n3cc([C@@H](N)C(C)CC)nn3)CC2)n1 (stereo partly drawn)	CTSL1 counter 31
Cc1cc2c(C)cc(=O)[nH]c2cc1NC(=O)CCl	none
CN(C)/C=N/NC(=O)c1ccccc1	none (no result: Lipid droplet)
Fc1ccc(C2Nc3cccc4cccc(c34)N2)cc1	none
CCOc1ccc(-c2nc(S(=O)(=O)c3ccccc3)c(NC)o2)cc1	none
